We go through seven compounds from ChEMBL document CHEMBL4828745, “Discovery and Structure-Activity Relationships of Quinazolinone-2-carboxamide Derivatives as Novel Orally Efficacious Antimalarials” (J Med Chem, 2021).

Values after ≈ are worked out from the molar mass of the structure shown. A value given as a limit tells only on which side of the number the result lay.

Data set [1] has as its target T1, Interstitial collagenase (Homo sapiens) (UniProt P03956).
T1 sequence (whole entry): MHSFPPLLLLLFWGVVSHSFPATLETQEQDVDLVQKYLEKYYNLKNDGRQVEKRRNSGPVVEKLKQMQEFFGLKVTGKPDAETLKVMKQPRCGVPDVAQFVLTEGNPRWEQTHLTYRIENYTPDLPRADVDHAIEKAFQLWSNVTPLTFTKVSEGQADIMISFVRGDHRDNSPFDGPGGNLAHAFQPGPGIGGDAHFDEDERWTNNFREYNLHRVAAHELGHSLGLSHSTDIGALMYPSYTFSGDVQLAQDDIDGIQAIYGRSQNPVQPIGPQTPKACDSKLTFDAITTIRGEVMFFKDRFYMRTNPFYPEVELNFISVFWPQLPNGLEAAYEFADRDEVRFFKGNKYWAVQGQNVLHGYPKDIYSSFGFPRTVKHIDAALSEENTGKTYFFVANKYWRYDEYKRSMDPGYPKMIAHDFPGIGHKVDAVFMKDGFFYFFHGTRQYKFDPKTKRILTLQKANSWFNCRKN
Briefly: Inhibition of human MMP1 assessed as fluorescence intensity using DNP-Pro-Cha-Gly-Cys(Me)-His-Ala-Lys(n-Me-Abz)-NH2 as substrate at 10 uM incubated for 20 mins relative to control.

In data set [2] the target is Matrix metalloproteinase-14 (Homo sapiens) (UniProt P50281). Briefly: Inhibition of human MMP14 assessed as fluorescence intensity using Mca-Pro-Leu-Ala-Cys(p-OmeBz)-Trp-Ala-Arg(Dpa)-NH2 as substrate at 10 uM incubated for 60 mins relative to control.
A short description of data set [3]: Intrinsic clearance in human liver microsomes at […] by LC-MS/MS analysis. It is filed as ADME, Microsome. In a few lines:
(§1)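 Liver microsomes (human, mouse or rat) at 0.4 mg/mL protein, 37 °C, with an NADPH-regenerating system. Compound at 0.25 or 0.5 μM. Acetonitrile/diazepam quench, LC-MS quantitation. CLint from the first-order degradation rate constant.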

The subject of data set [4] is Plasmodium falciparum. In words: Antiplasmodial activity against Plasmodium falciparum 3D7 infected in human erythrocyte assessed as intraerythrocytic growth inhibition incubated for 72 hrs by DAPI-staining based imaging analysis. It is filed as functional, organism-based. The note with it: 3D7, 72 h. The method, boiled down: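 P. falciparum 3D7 cultured in RPMI1640 with hypoxanthine, HEPES, 2.5 mg/mL AlbuMAX II and 5% human serum. Sorbitol-synchronized rings exposed 72 h at 37 °C under 5% CO2/5% O2, then DAPI-stained with saponin/Triton X-100 for 8 h in the dark. High-content imaging with spot detection. Duplicate points. Reference antimalarials run in each assay.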

The nature of data set [5]: Kinetic solubility of the compound in pH 6.5 phosphate buffer by nephelometry. The format is physicochemical. The note with it: read-out: Kinetic_solubility. In a few lines: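 DMSO stock spiked into pH 6.5 phosphate buffer (1% DMSO final). After 30 min, solubility range estimated by nephelometry.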
The nature of data set [6]: Cytotoxicity against human HEK293 cells assessed as cell viability incubated for 72 hrs by Alamar blue assay. The format is cell-based. In a few lines:
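HEK293 cells handled with the same incubation, compound addition and timing as the 72 h parasite assay. Alamar Blue, diluted in growth medium, was incubated 4 h at 37 °C/5% CO2, then 20 h at room temperature before plate read.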

A short description of data set [7]: Intrinsic clearance in mouse liver microsomes at […] by LC-MS/MS analysis. It is filed as ADME, Microsome. The method, boiled down:
as §1
On the technique in general: Microsomes from liver hold many membrane-bound enzymes, among them those of drug oxidation.

A short description of data set [8]: Intrinsic clearance in rat liver microsomes at […] by LC-MS/MS analysis. It is filed as ADME, Microsome. The method, boiled down:
as §1

Data set [9] can be described thus: Apparent permeability of the compound from apical to basolateral side in human Caco-2 cells at 20 uM measured after 120 mins by LC-MS analysis. The format is ADME, cell-based. The method, boiled down:
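Caco-2 monolayers, apical-to-basolateral direction, in pH 7.4 HBSS with 20 mM HEPES on both sides. Donor at nominal 20 μM, 0.1% DMSO final. Flux followed over 120 min. Quantified by LC-MS with mass balance to derive Papp.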
In general terms: Passage across Caco-2 layers is used to estimate intestinal permeability.

Data set [10] in a line: Tmax in Sprague-Dawley rat at 5.6 mg/kg, po by LC-MS analysis. The conditions noted are these: in vivo. The format is ADME, organism-based. In a few lines:
(§2)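 Male Sprague Dawley rats (n = 3) dosed orally at 5.6 mg/kg with the Na·4H2O salt suspended in 0.5% methyl cellulose in water. Plasma was sampled over time. Bioavailability was taken relative to the 1 mg/kg IV arm.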

Data set [11] in a line: Volume of distribution at steady state in Sprague-Dawley rat plasma at 1 mg/kg, iv by LC-MS analysis. It is filed as ADME, organism-based. The conditions noted are these: read-out: Vdss. In a few lines:
(§3)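 Male Sprague Dawley rats (n = 3) dosed IV at 1 mg/kg with the Na·4H2O salt in 50% DMA/50% PEG400. Plasma concentration–time profiles were obtained, and non-compartmental parameters are given as mean ± SD.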

Data set [12] is described as follows: Plasma clearance in Swiss outbred mouse at 0.95 mg/kg, iv by LC-MS analysis. It is filed as ADME, organism-based.
Data set [13] in a line: Oral bioavailability in Sprague-Dawley rat at 5.6 mg/kg by LC-MS analysis. It is filed as ADME, organism-based. The conditions noted are these: in vivo. The method, boiled down: as §2
The nature of data set [14]: Plasma clearance in Sprague-Dawley rat at 1 mg/kg, iv by LC-MS analysis. The format is ADME, organism-based. In a few lines: as §3
Data set [15] can be described thus: AUC (0 to infinity) in Swiss outbred mouse at 0.95 mg/kg, iv by LC-MS analysis. The format is ADME, organism-based. The arrangement: route intravenous, time infinity, dose 0.95 mg/kg. The conditions noted are these: in vivo.
Data set [16] in a line: AUC (0 to infinity) in Sprague-Dawley rat at 5.6 mg/kg, po by LC-MS analysis. The conditions noted are these: in vivo. It is filed as ADME, organism-based. Also on record: time infinity, route oral, dose 5.6 mg/kg. In a few lines: as §2
Data set [17] in a line: Clearance in Swiss outbred mouse blood at 0.95 mg/kg, iv by LC-MS analysis. It is filed as ADME, organism-based.
Data set [18] can be described thus: AUC (0 to infinity) in Sprague-Dawley rat at 1 mg/kg, iv by LC-MS analysis. It is filed as ADME, organism-based. Also on record: route intravenous, time infinity, dose 1 mg/kg. The conditions noted are these: in vivo. The method, boiled down:
as §3

Data set [19] can be described thus: Cmax in Sprague-Dawley rat at 5.6 mg/kg, po by LC-MS analysis. The format is ADME, organism-based. The arrangement: route oral, dose 5.6 mg/kg. The conditions noted are these: in vivo. The method, boiled down:
as §2

The nature of data set [20]: Half life in Sprague-Dawley rat at 1 mg/kg, iv by LC-MS analysis. The format is ADME, organism-based. The note with it: in vivo. In a few lines: as §3
Data set [21] is described as follows: Half life in Sprague-Dawley rat at 5.6 mg/kg, po by LC-MS analysis. The format is ADME, organism-based. The conditions noted are these: in vivo. In a few lines: as §2
In data set [22] the test system is Plasmodium falciparum. In words: Antimalarial activity against Plasmodium falciparum Cam3.1 harbouring Pf-crt, Pf-mdrl,Pf-dhfr, Pf-dhps, pf-kelch13 mutated loci assessed as inhibition of parasite growth incubated for […] by [3H]hypoxanthine incorporation assay based liquid scintillation counting method. The format is functional, organism-based. The method, boiled down:
(§4)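 Drug-resistant laboratory P. falciparum strains were compared against the sensitive strain NF54. Growth inhibition was read by a modified [3H]hypoxanthine incorporation assay over 72 h. IC50 is the mean of two independent biological replicates. Chloroquine and artesunate served as controls.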

In data set [23] the test system is Plasmodium falciparum. In words: Antimalarial activity against Plasmodium falciparum Dd2 harbouring Pf-crt, Pf-mdrl,Pf-dhfr, Pf-dhps mutated loci assessed as inhibition of parasite growth incubated for […] by [3H]hypoxanthine incorporation assay based liquid scintillation counting method. The format is functional, organism-based. The method, boiled down:
as §4

Data set [24] has as its system Plasmodium falciparum. In words: Antimalarial activity against Plasmodium falciparum TM90C2b harbouring Pf-crt, Pf-mdrl,Pfd-hfr, Pf-cytbQ0 mutated loci assessed as inhibition of parasite growth incubated for […] by [3H]hypoxanthine incorporation assay based liquid scintillation counting method. It is filed as functional, organism-based. In a few lines:
as §4

In data set [25] the test system is Plasmodium falciparum. Briefly: Antimalarial activity against Plasmodium falciparum NF54 assessed as inhibition of parasite growth incubated for 72 hrs by [3H]hypoxanthine incorporation assay based liquid scintillation counting method.
The subject of data set [26] is Plasmodium falciparum. In words: Antimalarial activity against Plasmodium falciparum K1 harbouring Pf-crt, Pf-mdrl,Pf-dhfr, Pf-dhps mutated loci assessed as inhibition of parasite growth incubated for […] by [3H]hypoxanthine incorporation assay based liquid scintillation counting method. It is filed as functional, organism-based. In a few lines: as §4
For data set [27], the system named is Plasmodium falciparum. In words: Antimalarial activity against Plasmodium falciparum 7G8 harbouring Pf-crt, Pf-mdrl,Pf-dhfr, Pf-dhps mutated loci assessed as inhibition of parasite growth incubated for […] by [3H]hypoxanthine incorporation assay based liquid scintillation counting method. The format is functional, organism-based. In a few lines: as §4

Take `CCc1cccc(CNC(=O)c2nc3cccc(COCc4ccc(C(=O)O)cc4)c3c(=O)[nH]2)c1`: the figures for the inhibition in data set [1] and in data set [2] were 11.3% and 10.8%, respectively.
On to `O=C(O)c1ccc(CCOc2c(F)ccc3nc(C(=O)NCc4ccccc4)[nH]c(=O)c23)cc1`, for which the figures for the CLH in [3], in data set [7] and in data set [8] were 7 uL/ml.millig, 12 uL/ml.millig and 123 uL/ml.millig, respectively. In the data set with Plasmodium falciparum [4], the half-inhibitory concentration (IC50) (in general, the concentration that inhibits the measured activity by half) turned out to be 3670 nM. Moreover, the solubility kinetic in data set [5] stood at 6.3 µg/mL (≈ 13.7 µM). Besides, the cytotoxic concentration (CC50) (in general, the concentration giving 50% cytotoxicity) at 72 h in [6] is > 20000 nM. Besides, in data set [9], the Papp A→B (as a rule, the apparent permeability from the apical to the basolateral side of a cell layer) at 2 h, 20 µM came out at 16 ×10⁻⁶ cm/s.
With `CCc1cccc(CNC(=O)c2nc3cccc(COCc4ccc(C(=O)[O-])cc4)c3c(=O)[nH]2)c1.O.O.O.O.[Na+]`, the Tmax (in general, the time at which the peak concentration occurs) in data set [10] turned out to be 0.5 h. The Vd in [11] is 0.88 L/kg. Besides, the clearance (as a rule, a measure of how efficiently the substance is removed, as volume per time) in data set [12] was 31 mL/min/kg; in data set [14] it was 9.5 mL/min/kg; in data set [17] it was 57 mL/min/kg. In [13], the bioavailability (commonly dose-corrected exposure relative to a reference, in per cent) was determined as 34%. The AUC(0-inf) (as a rule, the area under the concentration-time curve extrapolated to infinity) in data set [15] is 1.1 µM·h; in data set [16] it was 6.9 µM·h; in data set [18] it was 3.7 µM·h. In addition, the concentration in [19] peaked (Cmax) at 1700 nM. The half-life – broadly, how long it takes for the measured level to halve – in data set [20] was 5.3 h; in [21], 3.2 h.
Turning to `CCc1cccc(CNC(=O)c2nc3ccc(F)c(OCCc4ccc(C(=O)O)cc4)c3c(=O)[nH]2)c1`, in the data set with Plasmodium falciparum [4], the 50% inhibitory concentration (IC50) came to 420 nM. Moreover, the solubility kinetic in data set [5] was found to be 12.5 µg/mL (≈ 25.5 µM). In addition, the half-maximal cytotoxic concentration (CC50) at 72 h in [6] was > 20000 nM. Besides, the CLH in data set [7] turned out to be 69 uL/ml.millig; in data set [8], 485 uL/ml.millig. Also, the Papp A→B at 2 h, 20 µM in data set [9] came to 44 ×10⁻⁶ cm/s.
For `O=C(O)c1ccc(CCOc2c(F)ccc3nc(C(=O)NCC4CCCCC4)[nH]c(=O)c23)cc1`, the CLH in [3] worked out at 7 uL/ml.millig; in data set [7] it was 62 uL/ml.millig; in [8] it was 740 uL/ml.millig. Further, the IC50 in the data set on Plasmodium falciparum [4] was > 20000 nM. Besides, the solubility kinetic in [5] was < 1.6 µg/mL. Also, the CC50 at 72 h in data set [6] is > 20000 nM. Moreover, the Papp A→B at 2 h, 20 µM in data set [9] was 32 ×10⁻⁶ cm/s.
In the case of `CCN(CC)CCCC(C)Nc1ccnc2cc(Cl)ccc12` (centres undefined) [CHLOROQUINE], the IC50 in the data set with Plasmodium falciparum [22] is 160 nM; with Plasmodium falciparum [23], 10 nM; in the data set on Plasmodium falciparum [24] it was 67 nM.
For the compound `C[C@H]1[C@H](OC(=O)CCC(=O)O)O[C@@H]2O[C@@]3(C)CC[C@H]4[C@H](C)CC[C@@H]1[C@@]24OO3` [ARTESUNATE], the 50% inhibitory concentration (IC50) in the data set with Plasmodium falciparum [22] was found to be 4 nM; with Plasmodium falciparum [25] it was 6 nM; in the data set on Plasmodium falciparum [23], 6 nM; in the data set with Plasmodium falciparum [4], 0.6 nM; in the data set on Plasmodium falciparum [26], 4 nM; in the data set with Plasmodium falciparum [27], 3 nM. Further, in the data set with Plasmodium falciparum [24], the IC50 was 2 nM.
